Measurements taken from ChEMBL document CHEMBL1147968, “Novel lbeta-methylcarbapenems having cyclic sulfonamide moieties: synthesis and evaluation of in vitro antibacterial activity” (2007).
≈ marks a conversion by molar mass, not a printed value.

Key:
Staphylococcus aureus [1] = experiment: Antibacterial activity against Staphylococcus aureus 1218 after 18 to 24 hrs by agar dilution method; format: functional
Method in brief: (§1)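 MICs were determined by agar dilution on test agar. An overnight tryptosoy broth culture was diluted in the same broth to about 10⁶ cells/mL and spotted with an inoculating device onto agar containing serial twofold dilutions of compound. Plates were incubated at 37 °C for 18–20 h, and the MIC was the lowest concentration with no visible growth.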

[2] = Antibacterial activity against Salmonella oranienburg after 18 to 24 hrs by agar dilution method; format: functional, Salmonella enterica subsp. enterica serovar Oranienburg; settings: Salmonella enterica; method in brief: as §1
Pseudomonas aeruginosa [3] = experiment: Antibacterial activity against Pseudomonas aeruginosa 880/2 after 18 to 24 hrs by agar dilution method; format: functional; method in brief: as §1
Escherichia coli [4] = experiment: Antibacterial activity against Escherichia coli 0114 after 18 to 24 hrs by agar dilution method; format: functional; method in brief: as §1
Citrobacter freundii = experiment: Antibacterial activity against Citrobacter freundii 323 after 18 to 24 hrs by agar dilution method; format: functional; method in brief: as §1
Escherichia coli [5] = experiment: Antibacterial activity against Escherichia coli V6311/65 after 18 to 24 hrs by agar dilution method; format: functional; method in brief: as §1
Micrococcus luteus = experiment: Antibacterial activity against Micrococcus luteus ATCC 9341 after 18 to 24 hrs by agar dilution method; format: functional; method in brief: as §1
Proteus mirabilis [6] = experiment: Antibacterial activity against Proteus mirabilis 174/3 after 18 to 24 hrs by agar dilution method; format: functional; method in brief: as §1
Streptococcus pneumoniae = experiment: Antibacterial activity against Streptococcus pneumoniae 0025 after 18 to 24 hrs by agar dilution method; format: functional; method in brief: as §1
Escherichia coli [7] = experiment: Antibacterial activity against Escherichia coli 04 after 18 to 24 hrs by agar dilution method; format: functional; method in brief: as §1
Staphylococcus aureus [8] = experiment: Antibacterial activity against Staphylococcus aureus 503 after 18 to 24 hrs by agar dilution method; format: functional; method in brief: as §1
Serratia marcescens [9] = experiment: Antibacterial activity against Serratia marcescens 3349 after 18 to 24 hrs by agar dilution method; format: functional; method in brief: as §1
Enterococcus durans = experiment: Antibacterial activity against Streptococcus durans D after 18 to 24 hrs by agar dilution method; format: functional; method in brief: as §1
Staphylococcus = experiment: Antibacterial activity against coagulase negative Staphylococcus after 18 to 24 hrs by agar dilution method; format: functional
Method in brief: (§2)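 Agar dilution on test agar holding serial twofold dilutions of compound. Overnight tryptosoy broth cultures were diluted in the same broth to about 10⁶ cells/mL and spotted with an inoculating device. Plates were incubated at 37 °C for 18–20 h.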

Enterobacter cloacae [10] = experiment: Antibacterial activity against Enterobacter cloacae after 18 to 24 hrs by agar dilution method; format: functional; method in brief: as §1
Pseudomonas aeruginosa [11] = experiment: Antibacterial activity against Pseudomonas aeruginosa 110/2 after 18 to 24 hrs by agar dilution method; format: functional; method in brief: as §1
Staphylococcus aureus [12] = experiment: Antibacterial activity against Staphylococcus aureus 209P after 18 to 24 hrs by agar dilution method; format: functional; method in brief: as §1
Enterococcus faecalis = experiment: Antibacterial activity against Enterococcus faecalis 2347 after 18 to 24 hrs by agar dilution method; format: functional; method in brief: as §1
Salmonella = experiment: Antibacterial activity against Salmonella orion after 18 to 24 hrs by agar dilution method; format: functional; method in brief: as §1
Proteus mirabilis [13] = experiment: Antibacterial activity against Proteus mirabilis 112/3 after 18 to 24 hrs by agar dilution method; format: functional; method in brief: as §1
Pseudomonas aeruginosa [14] = experiment: Antibacterial activity against Pseudomonas aeruginosa 77/2 after 18 to 24 hrs by agar dilution method; format: functional; method in brief: as §1
Klebsiella pneumoniae [15] = experiment: Antibacterial activity against Klebsiella pneumoniae 477 after 18 to 24 hrs by agar dilution method; format: functional; method in brief: as §1
Escherichia coli [16] = experiment: Antibacterial activity against Escherichia coli 086 after 18 to 24 hrs by agar dilution method; format: functional; method in brief: as §1
Streptococcus pyogenes = experiment: Antibacterial activity against Streptococcus pyogenes 9889 after 18 to 24 hrs by agar dilution method; format: functional; method in brief: as §2
Pseudomonas aeruginosa [17] = experiment: Antibacterial activity against Pseudomonas aeruginosa 9027 after 18 to 24 hrs by agar dilution method; format: functional; method in brief: as §1
Pseudomonas aeruginosa [18] = experiment: Antibacterial activity against Pseudomonas aeruginosa 5455 after 18 to 24 hrs by agar dilution method; format: functional; method in brief: as §1
Pasteurella multocida = experiment: Antibacterial activity against Pasteurella multocida after 18 to 24 hrs by agar dilution method; format: functional; method in brief: as §1
Salmonella typhi = experiment: Antibacterial activity against Salmonella typhi after 18 to 24 hrs by agar dilution method; format: functional, Salmonella enterica subsp. enterica serovar Typhi; settings: Salmonella enterica
Method in brief: (§3)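 Agar dilution on test agar with serial twofold dilutions of compound. Overnight tryptosoy broth cultures diluted in the same broth to about 10⁶ cells/mL, then applied with an inoculating device. Plates incubated at 37 °C for 18–20 h.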

Klebsiella pneumoniae [19] = experiment: Antibacterial activity against Klebsiella pneumoniae 523 after 18 to 24 hrs by agar dilution method; format: functional; method in brief: as §1
[20] = tested on: Corynebacterium diphtheriae; experiment: Antibacterial activity against Corynebacterium diphtheriae after 18 to 24 hrs by agar dilution method; format: functional; method in brief: as §1
Staphylococcus aureus [21] = experiment: Antibacterial activity against Staphylococcus aureus giorgio after 18 to 24 hrs by agar dilution method; format: functional; method in brief: as §1
Providencia rettgeri [22] = experiment: Antibacterial activity against Proteus rettgeri 936 after 18 to 24 hrs by agar dilution method; format: functional; method in brief: as §1
Providencia rettgeri [23] = experiment: Antibacterial activity against Proteus rettgeri 937 after 18 to 24 hrs by agar dilution method; format: functional; method in brief: as §1
Salmonella paratyphi = experiment: Antibacterial activity against Salmonella paratyphi A after 18 to 24 hrs by agar dilution method; format: functional, Salmonella enterica subsp. enterica serovar Paratyphi A; settings: Salmonella enterica; method in brief: as §3
Escherichia coli [24] = experiment: Antibacterial activity against Escherichia coli 1507 after 18 to 24 hrs by agar dilution method; format: functional; method in brief: as §1
Trueperella pyogenes = experiment: Antibacterial activity against Corynebacterium pyogenes after 18 to 24 hrs by agar dilution method; format: functional; method in brief: as §1
Acinetobacter baumannii = experiment: Antibacterial activity against Acinetobacter baumannii 2289 after 18 to 24 hrs by agar dilution method; format: functional; method in brief: as §1
Serratia marcescens [25] = experiment: Antibacterial activity against Serratia marcescens 370 after 18 to 24 hrs by agar dilution method; format: functional; method in brief: as §1
Enterobacter cloacae [26] = experiment: Antibacterial activity against Enterobacter cloacae 34 after 18 to 24 hrs by agar dilution method; format: functional; method in brief: as §1
Streptococcus agalactiae [27] = experiment: Antibacterial activity against Streptococcus agalactiae B after 18 to 24 hrs by agar dilution method; format: functional; method in brief: as §1
[28] = Antibacterial activity against Salmonella give after 18 to 24 hrs by agar dilution method; format: functional, Salmonella enterica subsp. enterica serovar Give; settings: Salmonella enterica; method in brief: as §1
Haemophilus influenzae = experiment: Antibacterial activity against Haemophilus influenzae 1210 after 18 to 24 hrs by agar dilution method; format: functional; method in brief: as §1
Priestia megaterium = experiment: Antibacterial activity against Bacillus megaterium after 18 to 24 hrs by agar dilution method; format: functional; method in brief: as §1
Streptococcus agalactiae [29] = experiment: Antibacterial activity against Streptococcus agalactiae 32 after 18 to 24 hrs by agar dilution method; format: functional; method in brief: as §1
Proteus vulgaris = experiment: Antibacterial activity against Proteus vulgaris 868 after 18 to 24 hrs by agar dilution method; format: functional; method in brief: as §1
Enterobacter cloacae [30] = experiment: Antibacterial activity against Enterobacter cloacae 417 after 18 to 24 hrs by agar dilution method; format: functional; method in brief: as §1
Salmonella typhimurium = experiment: Antibacterial activity against Salmonella Typhimurium after 18 to 24 hrs by agar dilution method; format: functional, Salmonella enterica subsp. enterica serovar Typhimurium; settings: Salmonella enterica; method in brief: as §1
Serratia marcescens [31] = experiment: Antibacterial activity against Serratia marcescens 6093 after 18 to 24 hrs by agar dilution method; format: functional; method in brief: as §1
Serratia marcescens [32] = experiment: Antibacterial activity against Serratia marcescens 14273 after 18 to 24 hrs by agar dilution method; format: functional; method in brief: as §1
Bacillus subtilis = experiment: Antibacterial activity against Bacillus subtilis ATCC 6633 after 18 to 24 hrs by agar dilution method; format: functional; method in brief: as §1
Escherichia coli [33] = experiment: Antibacterial activity against Escherichia coli 0126 after 18 to 24 hrs by agar dilution method; format: functional; method in brief: as §1
Escherichia coli [34] = experiment: Antibacterial activity against Escherichia coli TEM after 18 to 24 hrs by agar dilution method; format: functional; method in brief: as §1
Enterococcus faecium = experiment: Antibacterial activity against Streptococcus faecium 77A after 18 to 24 hrs by agar dilution method; format: functional; method in brief: as §1
Burkholderia cepacia = experiment: Antibacterial activity against Pseudomonas cepacia after 18 to 24 hrs by agar dilution method; format: functional; method in brief: as §1

## C[C@@H](O)[C@H]1C(=O)N2C(C(=O)O)=C(SCCNC=N)C[C@H]12 [IMIPENEM ANHYDROUS]
Staphylococcus aureus [1]
  MIC: 1.56 µg/mL (≈ 5.21 µM)
[2]
  MIC: 0.4 µg/mL (≈ 1.34 µM)
Pseudomonas aeruginosa [3]
  MIC: 0.8 µg/mL (≈ 2.67 µM)
Escherichia coli [4]
  MIC: 0.1 µg/mL (≈ 0.334 µM)
Citrobacter freundii
  MIC: 0.391 µg/mL (≈ 1.31 µM)
Escherichia coli [5]
  MIC: 0.05 µg/mL (≈ 0.167 µM)
Micrococcus luteus
  MIC: 0.01 µg/mL (≈ 0.0334 µM)
Proteus mirabilis [6]
  MIC: 0.1 µg/mL (≈ 0.334 µM)
Streptococcus pneumoniae
  MIC: < 0.01 µg/mL
Escherichia coli [7]
  MIC: 0.195 µg/mL (≈ 0.651 µM)
Staphylococcus aureus [8]
  MIC: < 0.01 µg/mL
Serratia marcescens [9]
  MIC: 0.781 µg/mL (≈ 2.61 µM)
Enterococcus durans
  MIC: 0.1 µg/mL (≈ 0.334 µM)
Staphylococcus
  MIC: 0.025 µg/mL (≈ 0.0835 µM)
Enterobacter cloacae [10]
  MIC: 0.1 µg/mL (≈ 0.334 µM)
Pseudomonas aeruginosa [11]
  MIC: 0.8 µg/mL (≈ 2.67 µM)
Staphylococcus aureus [12]
  MIC: 0.01 µg/mL (≈ 0.0334 µM)
Enterococcus faecalis
  MIC: 1.56 µg/mL (≈ 5.22 µM)
Salmonella
  MIC: 0.2 µg/mL (≈ 0.668 µM)
Proteus mirabilis [13]
  MIC: 0.2 µg/mL (≈ 0.668 µM)
Pseudomonas aeruginosa [14]
  MIC: 0.8 µg/mL (≈ 2.67 µM)
Klebsiella pneumoniae [15]
  MIC: 0.2 µg/mL (≈ 0.668 µM)
Escherichia coli [16]
  MIC: 0.1 µg/mL (≈ 0.334 µM)
Streptococcus pyogenes
  MIC: < 0.01 µg/mL
Pseudomonas aeruginosa [17]
  MIC: 0.8 µg/mL (≈ 2.67 µM)
Pseudomonas aeruginosa [18]
  MIC: 3.12 µg/mL (≈ 10.4 µM)
Pasteurella multocida
  MIC: < 0.01 µg/mL
Salmonella typhi
  MIC: 0.05 µg/mL (≈ 0.167 µM)
Klebsiella pneumoniae [19]
  MIC: 0.781 µg/mL (≈ 2.61 µM)
[20]
  MIC: < 0.01 µg/mL
Staphylococcus aureus [21]
  MIC: 0.02 µg/mL (≈ 0.0668 µM)
Providencia rettgeri [22]
  MIC: 0.2 µg/mL (≈ 0.668 µM)
Providencia rettgeri [23]
  MIC: 0.2 µg/mL (≈ 0.668 µM)
Salmonella paratyphi
  MIC: 0.1 µg/mL (≈ 0.334 µM)
Escherichia coli [24]
  MIC: 0.1 µg/mL (≈ 0.334 µM)
Trueperella pyogenes
  MIC: 0.01 µg/mL (≈ 0.0334 µM)
Acinetobacter baumannii
  MIC: 12.5 µg/mL (≈ 41.8 µM)
Serratia marcescens [25]
  MIC: 0.2 µg/mL (≈ 0.668 µM)
Enterobacter cloacae [26]
  MIC: 0.781 µg/mL (≈ 2.61 µM)
Streptococcus agalactiae [27]
  MIC: 0.01 µg/mL (≈ 0.0334 µM)
[28]
  MIC: 0.2 µg/mL (≈ 0.668 µM)
Haemophilus influenzae
  MIC: 6.25 µg/mL (≈ 20.9 µM)
Priestia megaterium
  MIC: 0.03 µg/mL (≈ 0.1 µM)
Streptococcus agalactiae [29]
  MIC: 0.01 µg/mL (≈ 0.0334 µM)
Proteus vulgaris
  MIC: 0.1 µg/mL (≈ 0.334 µM)
Enterobacter cloacae [30]
  MIC: 0.1 µg/mL (≈ 0.334 µM)
Salmonella typhimurium
  MIC: 0.4 µg/mL (≈ 1.34 µM)
Serratia marcescens [31]
  MIC: 0.4 µg/mL (≈ 1.34 µM)
Serratia marcescens [32]
  MIC: 0.8 µg/mL (≈ 2.67 µM)
Bacillus subtilis
  MIC: 0.03 µg/mL (≈ 0.1 µM)
Escherichia coli [33]
  MIC: 0.1 µg/mL (≈ 0.334 µM)
Escherichia coli [34]
  MIC: 0.2 µg/mL (≈ 0.668 µM)
Enterococcus faecium
  MIC: < 0.01 µg/mL
Burkholderia cepacia
  MIC: 0.8 µg/mL (≈ 2.67 µM)
